Measurements published in ChEMBL document CHEMBL3286311, “Novel and high affinity fluorescent ligands for the serotonin transporter based on (s)-citalopram” (ACS Med Chem Lett, 2014).
Calls of active or inactive are those of the source. The rule behind the calls is not given here.

What was measured:
[1] = target: T1, Sodium-dependent noradrenaline transporter (Homo sapiens, UniProt P23975); experiment: Inhibition of 2,5,6-[3H]-dopamine uptake at human NET expressed in African green monkey COS7 cells at 10 uM incubated for 10 mins prior to radioligand addition measured after 5 mins by scintillation counting analysis; format: cell-based; settings: COS-7
[2] = target: T2, Sodium-dependent dopamine transporter (Homo sapiens, UniProt Q01959); experiment: Inhibition of 2,5,6-[3H]-dopamine uptake at human DAT expressed in African green monkey COS7 cells at 10 uM incubated for 10 mins prior to radioligand addition measured after 5 mins by scintillation counting analysis; format: cell-based; settings: COS-7
[3] = target: T3, Sodium-dependent serotonin transporter (Homo sapiens, UniProt P31645); experiment: Inhibition of 5-hydroxy[3H]tryptamine uptake at human SERT expressed in African green monkey COS7 cells incubated for 10 mins prior to radioligand addition measured after 5 mins by scintillation counting analysis; format: cell-based, COS-7
Target sequence in this assay (P31645 whole entry): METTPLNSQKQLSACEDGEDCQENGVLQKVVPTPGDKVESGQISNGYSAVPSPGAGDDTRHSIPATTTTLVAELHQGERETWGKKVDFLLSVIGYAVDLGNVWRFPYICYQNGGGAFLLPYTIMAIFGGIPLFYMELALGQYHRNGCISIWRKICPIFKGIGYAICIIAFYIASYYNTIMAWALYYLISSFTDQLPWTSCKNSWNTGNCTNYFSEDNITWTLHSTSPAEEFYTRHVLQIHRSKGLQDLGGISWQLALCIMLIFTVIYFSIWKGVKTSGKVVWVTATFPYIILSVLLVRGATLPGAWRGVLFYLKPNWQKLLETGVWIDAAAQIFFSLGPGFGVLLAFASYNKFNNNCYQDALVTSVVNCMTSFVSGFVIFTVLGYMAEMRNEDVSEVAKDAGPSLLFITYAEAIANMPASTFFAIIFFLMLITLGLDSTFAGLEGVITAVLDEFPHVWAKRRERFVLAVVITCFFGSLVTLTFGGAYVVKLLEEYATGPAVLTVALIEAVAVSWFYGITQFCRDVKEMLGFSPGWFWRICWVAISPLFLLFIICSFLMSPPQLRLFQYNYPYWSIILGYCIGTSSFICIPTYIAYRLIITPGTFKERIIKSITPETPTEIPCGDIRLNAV

[4] = target: T3, Sodium-dependent serotonin transporter; experiment: Displacement of [3H]-S-citalopram from human SERT expressed in African green monkey COS7 cells incubated for 10 mins prior to [3H]-S-citalopram addition measured after 2 hrs by scintillation counting analysis; format: cell-based, COS-7
In short: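 Competition binding at hSERT in transiently transfected COS7 cells with [3H]-S-citalopram (2 nM) as radioligand. IC50 came from nonlinear regression and was converted to Ki using a Kd for [3H]-S-citalopram determined in parallel. SE interval is from pKi ± SE. Values are means of three to four experiments, each in triplicate.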
Target sequence in this assay (P31645 whole entry): as above

[5] = target: T3, Sodium-dependent serotonin transporter; experiment: Binding affinity to N-terminal EGFP-tagged SERT (unknown origin) expressed in HEK293 cells at 20 nM after 10 mins by confocal laser scanning microscopy; format: cell-based
In short: (§1)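 Live confocal imaging of HEK293 cells transiently expressing SERT with an N-terminal EGFP tag. Cells were incubated at room temperature with 20 nM ligand and imaged at 0, 1, 5, 10 or 20 min. Rhodamine signal was compared with the EGFP signal and merged with a transmission image. Paroxetine (100 μM) was coincubated as the specificity control. Three identical experiments were run.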
Target sequence in this assay (P31645 whole entry, looked up): as the sequence (P31645 whole entry) above

[6] = target: T3, Sodium-dependent serotonin transporter; experiment: Binding affinity to N-terminal EGFP-tagged SERT (unknown origin) expressed in HEK293 cells at 20 nM after 10 mins by confocal laser scanning microscopy in presence of SERT inhibitor paroxetine; format: cell-based; in short: as §1
Target sequence in this assay (P31645 whole entry, looked up): as the sequence (P31645 whole entry) above

[7] = target: T3, Sodium-dependent serotonin transporter; experiment: Selectivity ratio of ZP455 Ki to compound Ki for human SERT
Target sequence in this assay (P31645 whole entry, looked up): as the sequence (P31645 whole entry) above

[8] = target: T3, Sodium-dependent serotonin transporter; experiment: Binding affinity to N-terminal EGFP-tagged SERT (unknown origin) expressed in HEK293 cells at 20 nM by confocal laser scanning microscopy; format: cell-based; settings: TDE = time-dependent effect; in short: as §1
Target sequence in this assay (P31645 whole entry, looked up): as the sequence (P31645 whole entry) above

[9] = target: T1, Sodium-dependent noradrenaline transporter; experiment: Inhibition of 2,5,6-[3H]-dopamine uptake at human NET expressed in African green monkey COS7 cells incubated for 10 mins prior to radioligand addition measured after 5 mins by scintillation counting analysis; format: cell-based, COS-7
In short: (§2)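 Uptake inhibition in transiently transfected COS7 cells, with 2,5,6-[3H]dopamine as substrate for both DAT and NET. IC50 came from nonlinear regression. Ki was calculated using the dopamine KM, which was determined in parallel. Values are means of three to four repeats, each in triplicate, with SE interval from pKI ± SE.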

[10] = target: T2, Sodium-dependent dopamine transporter; experiment: Inhibition of 2,5,6-[3H]-dopamine uptake at human DAT expressed in African green monkey COS7 cells incubated for 10 mins prior to radioligand addition measured after 5 mins by scintillation counting analysis; format: cell-based, COS-7; in short: as §2

T1 sequence (P23975 whole entry): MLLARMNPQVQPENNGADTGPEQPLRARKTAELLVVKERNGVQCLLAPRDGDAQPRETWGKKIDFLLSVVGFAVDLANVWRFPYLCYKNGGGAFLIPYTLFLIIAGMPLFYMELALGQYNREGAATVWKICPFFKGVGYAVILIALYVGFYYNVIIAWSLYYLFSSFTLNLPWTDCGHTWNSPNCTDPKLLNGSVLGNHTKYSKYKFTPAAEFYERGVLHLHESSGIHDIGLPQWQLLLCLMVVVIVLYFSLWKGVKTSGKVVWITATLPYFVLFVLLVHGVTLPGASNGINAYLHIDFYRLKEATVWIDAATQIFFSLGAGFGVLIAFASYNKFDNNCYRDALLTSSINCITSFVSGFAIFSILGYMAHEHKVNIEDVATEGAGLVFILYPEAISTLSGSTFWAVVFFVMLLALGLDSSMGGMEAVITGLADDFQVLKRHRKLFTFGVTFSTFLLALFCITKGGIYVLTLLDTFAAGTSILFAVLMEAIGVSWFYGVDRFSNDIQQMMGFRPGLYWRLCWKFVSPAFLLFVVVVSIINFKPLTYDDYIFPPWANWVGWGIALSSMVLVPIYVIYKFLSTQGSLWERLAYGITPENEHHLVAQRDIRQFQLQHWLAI
T2 sequence (Q01959 whole entry): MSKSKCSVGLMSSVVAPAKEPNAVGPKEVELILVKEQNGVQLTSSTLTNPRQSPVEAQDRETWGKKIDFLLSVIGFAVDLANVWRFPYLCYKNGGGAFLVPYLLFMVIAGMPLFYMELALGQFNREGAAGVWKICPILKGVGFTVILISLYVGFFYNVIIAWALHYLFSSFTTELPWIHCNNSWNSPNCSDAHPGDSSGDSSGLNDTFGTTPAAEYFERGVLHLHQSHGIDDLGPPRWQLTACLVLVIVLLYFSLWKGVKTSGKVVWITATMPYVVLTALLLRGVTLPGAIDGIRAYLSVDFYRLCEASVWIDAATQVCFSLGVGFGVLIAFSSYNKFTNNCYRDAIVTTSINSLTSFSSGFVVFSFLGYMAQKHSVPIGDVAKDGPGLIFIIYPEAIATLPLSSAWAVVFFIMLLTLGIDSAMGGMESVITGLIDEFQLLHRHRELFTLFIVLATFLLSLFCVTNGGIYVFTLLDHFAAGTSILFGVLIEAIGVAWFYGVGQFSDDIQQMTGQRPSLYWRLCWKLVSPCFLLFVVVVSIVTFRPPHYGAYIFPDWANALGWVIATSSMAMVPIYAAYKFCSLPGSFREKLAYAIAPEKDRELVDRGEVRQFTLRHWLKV

SMILES | inhibition [1] | inhibition [2] | Ki [3] [nM] | Ki [4] [nM] | Activity [5] | Activity [6] | Ratio Ki [7] | Activity [8] | Ki [9] [nM] | Ki [10] [nM]
CN(C)CCC[C@@]1(c2ccc(F)cc2)OCc2cc(C#N)ccc21 | inactive | inactive |  |  |  |  |  |  |  | 
CCN(CC)c1ccc2c(-c3ccc(S(=O)(=O)NCCCCCC(=O)NCc4ccc5c(c4)CO[C@@]5(CCCN(C)C)c4ccc(F)cc4)cc3S(=O)(=O)[O-])c3ccc(=[N+](CC)CC)cc-3oc2c1 | inactive | inactive | 34 | 3 | Active | inactive | 75 | tde |  | 
CCN(CC)c1ccc2c(-c3ccc(S(=O)(=O)NCCCCCC(=O)NCCN4C5CCC4[C@@H](C(=O)OC)[C@@H](c4ccc(Cl)c(Cl)c4)C5)cc3S(=O)(=O)[O-])c3ccc(=[N+](CC)CC)cc-3oc2c1 (stereo not given in full) |  |  | 94 |  |  |  |  |  | 91 | 20

More lines, main results first:

inhibition [1] | inhibition [2] | Ki [3] [nM] | Ki [4] [nM] | Activity [5] | Activity [6] | Ratio Ki [7] | Activity [8] | SMILES | Ki [9] [nM] | Ki [10] [nM]
inactive | inactive | 140 | 11 |  |  |  |  | CCN(CC)c1ccc2c(-c3ccc(S(=O)(=O)NCCCCCC(=O)NCCCN(C)CCC[C@@]4(c5ccc(F)cc5)OCc5cc(C#N)ccc54)cc3S(=O)(=O)[O-])c3ccc(=[N+](CC)CC)cc-3oc2c1 |  | 
inactive | inactive | 37 | 11 |  |  |  |  | CCN(CC)c1ccc2c(-c3ccc(S(=O)(=O)NCCCCCC(=O)NCCCc4ccc5c(c4)CO[C@@]5(CCCN(C)C)c4ccc(F)cc4)cc3S(=O)(=O)[O-])c3ccc(=[N+](CC)CC)cc-3oc2c1 |  | 
inactive | inactive | 250 | 180 |  |  |  |  | CCN(CC)c1ccc2c(-c3ccc(S(=O)(=O)NCCCCCC(=O)NCCCCCN(C)CCC[C@@]4(c5ccc(F)cc5)OCc5cc(C#N)ccc54)cc3S(=O)(=O)[O-])c3ccc(=[N+](CC)CC)cc-3oc2c1 |  | 
